From ChEMBL document CHEMBL4334455, “Synthesis of Usnic Acid Derivatives and Evaluation of Their Antiproliferative Activity against Cancer Cells” (J Nat Prod, 2019)
Calls of active or inactive are those of the source. The calls are words filed in the database; no cut-off is given here.

What was measured:
MCF7 [1] = assay: Induction of vacuolization in human MCF7 cells assessed as increase in LAMP1 expression at 2.9 uM by Western blot analysis relative to control; type: functional
PC-3 [2] = assay: Anticlonogenic activity against human PC3 cells assessed as proportion of colony forming cells at 11.6 uM incubated for 24 hrs followed by recovery period of 2 weeks by culturing cells in drug-free medium by crystal violet staining based assay relative to control; type: functional
Outline: (§1)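 Cells (1 × 10⁶) plated, after 24 h given fresh medium with derivative at 1, 2, 3 or 4 μg mL⁻¹ for 24 h; then trypsinized, counted, 8 × 10² replated into two plates in compound-free medium. After 2 weeks fixed with 6.0% glutaraldehyde, stained with 0.5% crystal violet; colonies of ≥50 cells counted. Mean ± SE of three experiments in duplicate.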

MCF7 [3] = assay: Induction of apoptosis in human MCF7 cells assessed as increase in cleaved PARP level at 2.9 uM after 24 hrs by immunoblot analysis relative to control; type: functional
Outline: (§2)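 Proteins run on SDS-PAGE, transferred to PVDF, blocked in 5% milk/PBS, primary antibody overnight at 4 °C (cleaved PARP, Bax, Bcl-2), secondary 1 h at room temperature. Reprobed for β-actin; densitometry corrected for loading.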

MCF7 [4] = assay: Induction of vacuolization in human MCF7 cells at 8.7 uM after 24 to 48 hrs in presence of early autophagy inhibitor, wortmannin by TEM analysis; type: functional, cell-based
MCF7 [5] = assay: Induction of apoptosis in human MCF7 cells at 2.9 uM after 48 hrs by Annexin-V/7-AAD staining based flow cytometric analysis relative to control; type: functional
Outline: (§3)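 MCF-7 cells treated 48 h, stained with annexin V and 7-AAD (Muse annexin V and dead cell kit), and apoptotic and necrotic fractions counted by flow cytometry. Mean ± SE of three independent experiments; ANOVA with Bonferroni post hoc test.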

MCF7 [6] = assay: Antiproliferative activity against human MCF7 cells assessed as reduction in cell viability after 48 hrs by MTT assay; type: functional, cell-based; settings: Homo sapiens, MCF7, 48 h
Outline: (§4)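 Cells seeded at 4 × 10³/well for 24 h runs and for PC-3, or 2 × 10³/well for MCF-7 and HeLa 48 h runs, and attached overnight. Medium replaced with compound-containing medium for 24 or 48 h. MTT (4 mg mL⁻¹) added for the final 3 h, formazan dissolved in DMSO, absorbance read at 570 nm (reference 660 nm). IC₅₀ calculated from at least three independent experiments in duplicate, mean ± SE.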

MCF7 [7] = assay: Induction of apoptosis in human MCF7 cells assessed as increase in Bax level at 2.9 uM after 24 hrs by immunoblot analysis relative to control; type: functional; outline: as §2
HeLa [8] = assay: Antiproliferative activity against human HeLa cells assessed as reduction in cell viability after 48 hrs by MTT assay; type: functional, cell-based; settings: Homo sapiens, HeLa, 48 h; outline: as §4
MCF7 [9] = assay: Induction of cell cycle arrest in human MCF7 cells assessed as accumulation of cells at G2/M phase at 8.7 uM after 24 hrs by Propidium iodide staining based flow cytometric analysis (reference value: 27 +/- 2.97%); type: functional
MCF7 [10] = assay: Induction of apoptosis in human MCF7 cells assessed as reduction in Bcl-2 expression at 8.7 uM after 24 hrs by immunoblot analysis relative to control; type: functional; outline: as §2
MCF7 [11] = assay: Induction of cell cycle arrest in human MCF7 cells assessed as accumulation of cells at S phase at 2.9 uM after 24 hrs by Propidium iodide staining based flow cytometric analysis (reference value: 23.75 +/- 1.87%); type: functional
HeLa [12] = assay: Cell cycle arrest in human HeLa cells assessed as reduction in cell population at G2/M phase at 2.9 to 8.7 uM after 24 hrs by propidium iodide staining based flow cytometric analysis; type: functional
PC-3 [13] = assay: Anticlonogenic activity against human PC3 cells assessed as reduction in colony formation at 2.9 to 11.6 uM incubated for 24 hrs followed by recovery period of 2 weeks by culturing cells in drug-free medium by crystal violet staining based assay; type: functional, cell-based; outline: as §1
MCF7 [14] = assay: Induction of cell cycle arrest in human MCF7 cells assessed as accumulation of cells at S phase at 8.7 uM after 24 hrs by Propidium iodide staining based flow cytometric analysis (reference value: 23.75 +/- 1.87%); type: functional
MCF7 [15] = assay: Antiproliferative activity against human MCF7 cells assessed as reduction in cell viability at 8.7 uM after 24 hrs in presence of 0.5 uM actin dynamics inhibitor, cytochalasin-D by MTT assay; type: functional, cell-based
MCF7 [16] = assay: Antiproliferative activity against human MCF7 cells assessed as reduction in cell viability at 8.7 uM after 24 hrs in presence of 10 uM Na+/H+ exchange inhibitor, amiloride by MTT assay; type: functional, cell-based
MCF7 [17] = assay: Antiproliferative activity against human MCF7 cells assessed as reduction in cell viability after 24 hrs by MTT assay; type: functional, cell-based; settings: MCF7, 24 h; outline: as §4
MCF7 [18] = assay: Induction of apoptosis in human MCF7 cells assessed as increase in Bax level at 8.7 uM after 24 hrs by immunoblot analysis relative to control; type: functional; outline: as §2
MCF7 [19] = assay: Induction of cytoplasmic vacuolization in human MCF7 cells at 8.7 uM after 24 to 48 hrs by TEM analysis; type: functional, cell-based
Outline: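 MCF-7 cells (2 × 10⁵) attached overnight, then exposed to 8.7 μM derivative or DMSO for 24 or 48 h at 37 °C. Fixed in ice-cold 2.5% fixative; ultrathin 45 nm sections stained with uranyl acetate and lead citrate, imaged by TEM at 1650×.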

MCF7 [20] = assay: Induction of apoptosis in human MCF7 cell at 8.7 uM after 48 hrs by Annexin-V/7-AAD staining based flow cytometric analysis relative to control; type: functional; outline: as §3
HeLa [21] = assay: Anticlonogenic activity against human HeLa cells assessed as reduction in colony formation at 2.9 to 11.6 uM incubated for 24 hrs followed by recovery period of 2 weeks by culturing cells in drug-free medium by crystal violet staining based assay; type: functional, cell-based; outline: as §1
MCF7 [22] = assay: Induction of cell cycle arrest in human MCF7 cells assessed as accumulation of cells at G0/G1 phase at 8.7 uM after 24 hrs by Propidium iodide staining based flow cytometric analysis (reference value: 47.8 +/- 0.42%); type: functional
MCF7 [23] = assay: Induction of cell cycle arrest in human MCF7 cells assessed as accumulation of cells at G2/M phase at 2.9 uM after 24 hrs by Propidium iodide staining based flow cytometric analysis (reference value: 27 +/- 2.97%); type: functional
HeLa [24] = assay: Antiproliferative activity against human HeLa cells assessed as reduction in cell viability after 24 hrs by MTT assay; type: functional, cell-based; outline: as §4
MCF7 [25] = assay: Antiproliferative activity against human MCF7 cells assessed as reduction in cell viability at 8.7 uM after 24 hrs in presence of 50 uM dynamin inhibitor, dynasore by MTT assay relative to control; type: functional, cell-based
MCF7 [26] = assay: Induction of vacuolization in human MCF7 cells at 8.7 uM after 24 hrs in presence of 10 uM Na+/H+ exchange inhibitor, amiloride by light microscopic analysis; type: functional, cell-based
PC-3 [27] = assay: Antiproliferative activity against human PC3 cells assessed as reduction in cell viability after 48 hrs by MTT assay; type: functional, cell-based; settings: PC-3, 48 h; outline: as §4

SMILES	fold change (FC) (MCF7 [1])	Activity (PC-3 [2])	fold change (FC) (MCF7 [3])	Activity (MCF7 [4])	fold change (FC) (MCF7 [5])	IC50 (MCF7 [6])	fold change (FC) (MCF7 [7])	IC50 (HeLa [8])	Activity (MCF7 [9])	fold change (FC) (MCF7 [10])	Activity (MCF7 [11])	Activity (HeLa [12])	inhibition (PC-3 [13])	Activity (MCF7 [14])	inhibition (MCF7 [15])	inhibition (MCF7 [16])	IC50 (MCF7 [17])	fold change (FC) (MCF7 [18])	Activity (MCF7 [19])	fold change (FC) (MCF7 [20])	further results
CC(=O)c1c(O)c(C)c(O)c2c1OC1=Cc3onc(C)c3C(=O)C12C (racemic)	1.3	<50%	3.6	Active	2	2900 nM	1.02	1000 nM	14.02%	0.3	10.1%	Active	Active	8.35%	Active	Active	3100 nM	1.1	Active	3	inhibition (HeLa [21]): Active; Activity (MCF7 [22]): 75.45%; Activity (MCF7 [23]): 16.2%; IC50 (HeLa [24]): 1000 nM; inhibition (MCF7 [25]): Active; Activity (MCF7 [26]): Active; IC50 (PC-3 [27]): 2800 nM
CC(=O)c1c(O)c(C)c(O)c2c1OC1=Cc3onc(C)c3C(=O)[C@]12C	5.3	<50%	4.4	Active	2	2500 nM	1.3	1000 nM	14.65%	0.2	11.15%	Active	Active	7.25%	Active	Active	3200 nM	2.1	Active	3	inhibition (HeLa [21]): Active; Activity (MCF7 [22]): 75.7%; Activity (MCF7 [23]): 16.4%; IC50 (HeLa [24]): 1000 nM; inhibition (MCF7 [25]): Active; Activity (MCF7 [26]): Active; IC50 (PC-3 [27]): 3100 nM
